pEC50: −log10 of the molar value. In brackets after ≈: the same amount, converted by molar mass. Read-outs that look alike come from different tables or passages of the source.
Tests used:
[1] = test system: Aspergillus niger (NCIM 2191); assay: MIC, broth microdilution; format: cell-based; conditions: NCIM2191, read-out: Minimum inhibitory concentration (MIC), AN
Procedure, shortened: (§1)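 Antifungal MICs by CLSI broth microdilution in Sabouraud liquid medium. Test compounds and standard drugs are serially diluted two-fold from 512 to 0.25. The fungal broth culture is grown 24 h at 35 °C to a 0.5 McFarland turbidity, then adjusted with sterile solution to the final inoculum.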

[2] = test system: Escherichia coli (ATCC 8739); assay: MIC, broth microdilution; format: cell-based; conditions: ATCC8739, read-out: Minimum inhibitory concentration (MIC), EC
Procedure, shortened: (§2)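 Broth microdilution per CLSI in Mueller-Hinton broth, using two-fold serial dilutions of test compound and reference drugs from 512 to 0.25. Bacterial broth cultures were grown 2-6 h to 0.5 McFarland turbidity, then diluted with sterile solution to the final inoculum. MIC is reported in µg/mL.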

[3] = test system: Candida albicans (NCIM 2087); assay: Agar disk diffusion, inhibition zone; format: cell-based; conditions: 100 µg/8 mm disc, triplicate, mean ± SD
[4] = test system: Aspergillus fumigatus (NCIM 2081); assay: MIC, broth microdilution; format: cell-based; conditions: NCIM2081, read-out: Minimum inhibitory concentration (MIC), AF
Procedure, shortened: as §1

[5] = test system: Madin Darby canine kidney (MDCK) cells; conditions: dog
[6] = test system: Staphylococcus aureus (ATCC 29213); assay: MIC, broth microdilution; format: cell-based; conditions: ATCC29213, read-out: Minimum inhibitory concentration (MIC), SA
Procedure, shortened: (§3)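 Antibacterial MICs by CLSI broth microdilution in Mueller-Hinton broth. Test compounds and standard drugs are serially diluted two-fold from 512 to 0.25. The bacterial broth culture is grown 2-6 h to a 0.5 McFarland turbidity, then adjusted with sterile solution to the final inoculum.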

[7] = test system: Punta Toro virus; assay: CPE reduction assay in Vero cells; format: cell-based; conditions: read-out: Antiviral EC50, Punta Toro virus
[8] = test system: Yellow Fever virus; assay: microbe, parasite or virus in culture; format: cell-based; conditions: Yellow fever virus, Vero, read-out: Antiviral EC50, Yellow Fever virus
[9] = test system: Bacillus cereus (NCIM-2458); assay: Agar disk diffusion, inhibition zone; format: cell-based; conditions: 100 µg/8 mm disc, triplicate, mean ± SD
[10] = test system: Bacillus cereus (NCIM-2458); assay: MIC, broth microdilution; format: cell-based; conditions: NCIM2458, read-out: Minimum inhibitory concentration (MIC), BC
Procedure, shortened: as §2

[11] = test system: Cryptococcus neoformans (ATCC 9011); assay: MIC, broth microdilution; format: cell-based; conditions: ATCC9011, read-out: Minimum inhibitory concentration (MIC), CN
Procedure, shortened: as §1

[12] = test system: Aspergillus niger (NCIM 2191); assay: Agar disk diffusion, inhibition zone; format: cell-based; conditions: 100 µg/8 mm disc, triplicate, mean ± SD
Procedure, shortened: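 For the fungal strain, discs soaked in test compound solution (DMSO stock diluted with distilled water) sat on seeded Mueller-Hinton agar. Clotrimazole was the reference. Incubation ran 48 h at 35 °C, in triplicate. Zone of growth inhibition recorded in mm as the mean diameter around each disc.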

[13] = test system: Lactobacillus casei (NCIM-2651); assay: Agar disk diffusion, inhibition zone; format: cell-based; conditions: 100 µg/8 mm disc, triplicate, mean ± SD
[14] = test system: Aspergillus fumigatus (NCIM 2081); assay: Agar disk diffusion, inhibition zone; format: cell-based; conditions: 100 µg/8 mm disc, triplicate, mean ± SD
[15] = test system: Streptococcus pneumonia (ATCC 49619); assay: Agar disk diffusion, inhibition zone; format: cell-based; conditions: 100 µg/8 mm disc, triplicate, mean ± SD
[16] = test system: Para-influenza-3 virus; assay: CPE reduction assay in Vero cells; format: cell-based, Parainfluenza-3 virus; conditions: Vero, read-out: Antiviral EC50, Para-influenza-3 virus
[17] = test system: Coxsackie virus B4; assay: CPE reduction assay in Vero cells; format: cell-based; conditions: Enterovirus B, read-out: Antiviral EC50, Coxsackie virus B4
[18] = test system: Vero cells; conditions: Vero cell cultures; microscopically detectable alteration of normal cell morphology
[19] = test system: Klebsiella aerogenes (NCIM-2098); assay: MIC, broth microdilution; format: cell-based; conditions: NCIM2098, read-out: Minimum inhibitory concentration (MIC), KA
Procedure, shortened: as §3

[20] = test system: Staphylococcus aureus (ATCC 29213); assay: Agar disk diffusion, inhibition zone; format: cell-based; conditions: 100 µg/8 mm disc, triplicate, mean ± SD
Procedure, shortened: (§4)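 Agar disk diffusion on Mueller-Hinton agar plates seeded with a standard bacterial suspension. Test compound stock in DMSO, diluted with distilled water; 8 mm sterile filter-paper discs soaked in the solution. Ampicillin was the reference. Plates incubated at 35 °C for 24 h, in triplicate. Read-out is the average inhibition-zone diameter (mm) around each disc.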

[21] = test system: Adeno virus-2; assay: CPE reduction assay in HEL cells; format: cell-based; conditions: read-out: Antiviral EC50, Adeno virus-2
[22] = test system: Escherichia coli (ATCC 8739); assay: Agar disk diffusion, inhibition zone; format: cell-based; conditions: 100 µg/8 mm disc, triplicate, mean ± SD
Procedure, shortened: as §4

[23] = test system: Reovirus-1; assay: CPE reduction assay in Vero cells; format: cell-based; conditions: read-out: Antiviral EC50, Reovirus-1
[24] = test system: Cryptococcus neoformans (ATCC 9011); assay: Agar disk diffusion, inhibition zone; format: cell-based; conditions: 100 µg/8 mm disc, triplicate, mean ± SD
[25] = test system: MT4 cells; conditions: MT4 cell cultures; colorimetric MTT cell viability assay
[26] = test system: Sindbis virus; assay: CPE reduction assay in Vero cells; format: cell-based; conditions: read-out: Antiviral EC50, Sindbis virus
[27] = test system: Vaccinia virus; assay: microbe, parasite or virus in culture; format: cell-based; conditions: Orthopoxvirus vaccinia, HEL, read-out: Antiviral EC50, Vaccinia virus
[28] = test system: Human embryonic lung (HEL) cells; conditions: HEL cell cultures; microscopically detectable alteration of normal cell morphology
[29] = test system: Salmonella typhimurium (NCIM-2501); assay: Agar disk diffusion, inhibition zone; format: cell-based; conditions: 100 µg/8 mm disc, triplicate, mean ± SD
[30] = test system: Pseudomonas aeruginosa (MCCB 0035); assay: Agar disk diffusion, inhibition zone; format: cell-based; conditions: 100 µg/8 mm disc, triplicate, mean ± SD
[31] = test system: Influenza A/H1N1 A/Ned/378/05; assay: CPE reduction assay in MDCK cells; format: cell-based; conditions: Influenza A virus
[32] = test system: Pseudomonas aeruginosa (MCCB 0035); assay: MIC, broth microdilution; format: cell-based; conditions: read-out: Minimum inhibitory concentration (MIC), PA
Procedure, shortened: as §2

[33] = test system: Influenza B B/Ned/537/05; assay: CPE reduction assay in MDCK cells; format: cell-based; conditions: Influenza B virus, read-out: Antiviral EC50, Influenza B B/Ned/537/05, MTS
[34] = test system: Klebsiella aerogenes (NCIM-2098); assay: Agar disk diffusion, inhibition zone; format: cell-based; conditions: 100 µg/8 mm disc, triplicate, mean ± SD
[35] = test system: Candida albicans (NCIM 2087); assay: MIC, broth microdilution; format: cell-based; conditions: NCIM2087, read-out: Minimum inhibitory concentration (MIC), CA
Procedure, shortened: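 CLSI broth microdilution in Sabouraud liquid medium, with test compound two-fold serially diluted from 512 to 0.25. Fungal broth culture grown 24 h at 35 °C to 0.5 McFarland turbidity, then adjusted with sterile solution to a final […] inoculum. MIC expressed in µg/mL.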

[36] = test system: Influenza A/H3N2 A/HK/7/87; assay: CPE reduction assay in MDCK cells; format: cell-based; conditions: Influenza A virus
[37] = test system: Human Coronavirus (229E); assay: CPE reduction assay in HEL cells; format: cell-based; conditions: read-out: Antiviral EC50, Human Coronavirus (229E)

SMILES: Cc1ccc(S(=O)(=O)N2C(=O)CSC2c2ccc(O)cc2)cc1 (stereo not drawn) [5m, 2-(4-Hydroxyphenyl)-3-[(4-methylphenyl)sulfonyl]-1,3-thiazolidin-4-one]
- MIC [1]: 64 µg/mL (≈ 183 µM)
- MIC [2]: 16 µg/mL (≈ 45.8 µM)
- Diameter of growth inhibition zone, CA [3]: 15 ± 0.35 mm
- MIC [4]: 128 µg/mL (≈ 366 µM)
- Cytotoxicity, Minimum cytotoxic conc. [5]: >100 µM
- MIC [6]: 32 µg/mL (≈ 91.6 µM)
- pEC50 [7]: < 4.00
- pEC50 [8]: < 4.00
- Diameter of growth inhibition zone, BC [9]: 10 ± 0.6 mm
- MIC [10]: 64 µg/mL (≈ 183 µM)
- MIC [11]: 64 µg/mL (≈ 183 µM)
- Diameter of growth inhibition zone, AN [12]: 13 ± 0.6 mm
- Diameter of growth inhibition zone, LC [13]: 14 ± 0.64 mm
- Diameter of growth inhibition zone, AF [14]: 10 ± 1.2 mm
- Diameter of growth inhibition zone, SP [15]: 12 ± 2.1 mm
- pEC50 [16]: < 4.00
- pEC50 [17]: < 4.00
- Minimum cytotoxic conc. [18]: >100 µM
- MIC [19]: 64 µg/mL (≈ 183 µM)
- Diameter of growth inhibition zone, SA [20]: 13 ± 0.63 mm
- pEC50 [21]: < 4.00
- Diameter of growth inhibition zone, EC [22]: 15.9 ± 0.23 mm
- pEC50 [23]: < 4.00
- Diameter of growth inhibition zone, CN [24]: 13 ± 1.4 mm
- Minimum cytotoxic conc. [25]: >125 µM
- pEC50 [26]: < 4.00
- pEC50 [27]: < 4.00
- Minimum cytotoxic conc. [28]: >100 µM
- Diameter of growth inhibition zone, ST [29]: 12 ± 0.4 mm
- Diameter of growth inhibition zone, PA [30]: 15.2 ± 0.96 mm
- pEC50 ([31]; read-out: Antiviral EC50, Influenza A/H1N1 A/Ned/378/05, MTS): < 4.00
- pEC50 ([31]; read-out: Antiviral EC50, Influenza A/H1N1 A/Ned/378/05, visual CPE score): < 4.00
- MIC [32]: 16 µg/mL (≈ 45.8 µM)
- pEC50 [33]: < 4.00
- Diameter of growth inhibition zone, KA [34]: 10 ± 0.4 mm
- MIC [35]: 32 µg/mL (≈ 91.6 µM)
- pEC50 ([36]; read-out: Antiviral EC50, Influenza A/H3N2 A/HK/7/87, MTS): < 4.00
- pEC50 ([36]; read-out: Antiviral EC50, Influenza A/H3N2 A/HK/7/87, visual CPE score): < 4.00
- pEC50 [37]: < 4.00
